14-3-3 Bad PPI – disrupts binding of bovine 14-3-3 zeta to phospho-Bad peptide | P63103 | TR-FRET 14-3-3zeta/Dy647-pBad peptide displacement, 1 h | inhibition, % at 21.7 µM | actives 0.71% (n = 220,000) | AID 781;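 active means inhibition above about 70%, limit read from the data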
TbHK1 inh – T. brucei hexokinase 1 inhibition; recombinant TbHK1, G6PDH-coupled NADH A340; inhibition, % at 10 µM; actives 0.11% (n = 220,000);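 active means inhibition of 50% or more in the single-dose primary screen; inactive means inhibition below 50%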
Wee1 stabilizer – inhibitors of human Wee1 degradation. HeLa Luc-Wee1K328M stability, luciferase luminescence; 100% = proteasome inhibitor MG132 effect. reporter increase, % at 5 µM. actives 1.2% (n = 220,000);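 active means activation above the mean of all tested compounds plus 3 SD, set per screening run, cut at about 8.8% in these data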;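 further: cells exposed to compound for 20 h before luminescence read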
Hck-Nef inh – blocks Nef-activated human Hck kinase; P08631; Recombinant Hck-YEEI plus Nef, Z-Lyte FRET kinase assay; inhibition, % at 20 µM; actives 0.68% (n = 220,000); AID 463187;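 active means Hck-Nef kinase inhibition above about 50%, limit read from the data; inactive means inhibition below that limit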
Target sequence (P08631 whole entry, looked up): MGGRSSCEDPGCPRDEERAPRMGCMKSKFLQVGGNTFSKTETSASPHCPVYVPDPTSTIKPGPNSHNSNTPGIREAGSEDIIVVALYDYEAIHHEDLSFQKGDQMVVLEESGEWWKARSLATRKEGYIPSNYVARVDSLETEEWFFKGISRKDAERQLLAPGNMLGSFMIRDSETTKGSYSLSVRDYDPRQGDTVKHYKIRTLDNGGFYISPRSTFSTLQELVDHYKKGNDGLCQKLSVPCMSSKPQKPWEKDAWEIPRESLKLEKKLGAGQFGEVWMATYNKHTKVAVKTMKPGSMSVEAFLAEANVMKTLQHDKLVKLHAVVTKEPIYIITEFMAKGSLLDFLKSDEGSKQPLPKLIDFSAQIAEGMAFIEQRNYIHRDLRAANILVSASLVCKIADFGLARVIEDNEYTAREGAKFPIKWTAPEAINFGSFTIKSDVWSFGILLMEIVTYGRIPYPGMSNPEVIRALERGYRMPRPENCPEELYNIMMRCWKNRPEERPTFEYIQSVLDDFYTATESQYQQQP
Mdm2 ligase inh – inhibitors of human Mdm2 E3 ubiquitin ligase; cell-based MDM2 ubiquitination luciferase reporter, 2 h; 0 = plate control, 100 = twice control, blank-subtracted; AID 1230; signal enhancement, % at 5 µM; actives 0.11% (n = 210,000); Q00987;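 active means signal enhancement of 30% or more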;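 further: luminescence tracks abundance of the self-degrading MDM2-luciferase fusion protein; higher signal means inhibition of MDM2 E3 ligase activity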
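system = mammalian cells stably expressing self-ubiquitinating, self-degrading MDM2 E3–luciferase fusion | quantity = 2000 cells per well seeded | incubation = 4 h cell settling then 2 h compound exposure, 37 °C | signal = SteadyLite luminescence, 15 min reagent step | benchmarks = plate control and blank wells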
Wee1 degr conf – human Wee1 degradation inhibition, confirmation; shares compounds with Wee1 stabilizer; HeLa Luc-Wee1K328M degradation, luminescence; vehicle 0%, proteasome-blocked wells 100%; activation, % at 5 µM; actives 4% (n = 1,100); in the data active means activation above about 8.9%
Of the large screens only hits and unclear results are named; the others gave an inactive call (follow-up assays come after a bar, where shown). Compounds with a hit are over-represented: about 2.7% of the library has one in this group of screens.

O=C(CSC1=Nc2ccccc2C2CC=NN12)Nc1ccc2c(c1)OCO2 (stereo not given)	none
Cc1ccc(OCc2csc(N)n2)cc1	none
Cc1cc(C(F)(F)F)nn1CC(=O)NNC(=S)Nc1cccc(Cl)c1	none
CC1=NN(c2ccccc2)C(=O)/C1=C\c1c(C)[nH]n(-c2ccccc2)c1=O	Wee1 stabilizer 15.8
COc1ccc(/C(N)=N/O)c(OC)c1	none
CN1CCN(S(=O)(=O)c2ccc(N3CCN(C(c4ccccc4)c4ccccc4)CC3)nc2)CC1	none
O=C(c1ccc(C(=O)N2CCOCC2)nc1)N1CCOCC1	none
CCCCN(C(C)=O)c1c(N)n(CCC)c(=O)n(CC(=O)Nc2cc(Cl)cc(Cl)c2)c1=O	Wee1 stabilizer 11.9
OC(CSc1ccc(F)cc1)CN1CCN(c2ccccc2)CC1 (stereo not given)	none
Cc1c(-c2ccccc2)nc2ccccc2c1C(=O)NCc1cccs1	none
O=C(Cn1nc(-c2ccccc2Cl)ccc1=O)Nc1ccccc1-c1ccccc1	Wee1 stabilizer 25 | Wee1 degr conf inactive
CN(C)c1ccc(NS(=O)(=O)c2ccc(Cl)cc2)cc1	none
COC(=O)c1cccc(Nc2ncnc3sccc23)c1	Wee1 stabilizer 14 | Wee1 degr conf inactive
O=C(NCc1ccccc1)Nc1cccn(Cc2ccc(Cl)cc2)c1=O	none
CN1C(=O)C(CC(=O)O)S/C1=N\N=C\c1ccc(O)cc1O (stereo not given)	none
O=C(Nc1nc2c(s1)CN(Cc1ccccc1)CC2)c1cccc(S(=O)(=O)N2CCc3ccccc32)c1	Wee1 stabilizer 11.7
CCn1c(N2CCN(S(=O)(=O)c3ccc(F)cc3)CC2)nc2ccccc21	none
O=c1cc2oc3cc(O)c(O)cc3c(-c3ccccc3O)c-2cc1O	none
CCn1c(=N)c(C(=O)NC)cc2c(=O)n3cccc(C)c3nc21	none (no result: TbHK1 inh, Wee1 stabilizer, Hck-Nef inh, Mdm2 ligase inh)
CCCOc1c(Br)cc(C2C3=C(CCCC3=O)N(C)C3=C2C(=O)CCC3)cc1OC	Hck-Nef inh 54.2
Cc1ccc(S(=O)(=O)N(C)CCCC(=O)Nc2ccc(C)cc2C)cc1	none
Cn1nc(C(=O)Nc2cccc(C(F)(F)F)c2)ccc1=O	Wee1 stabilizer 11 | Wee1 degr conf inactive
CNS(=O)(=O)c1ccc(NC(=O)c2cnn3c(C(F)F)cc(-c4ccccc4)nc23)cc1	none
O=C(N/N=C/C(Br)=C\c1ccccc1)c1cccs1	Wee1 stabilizer 12 | Wee1 degr conf inactive
COc1ccc(NC(=O)Cn2nnc(-c3ccccc3NC(=O)c3ccco3)n2)cc1	none
O=C(Nc1nnc(-c2ccco2)o1)c1ccc([N+](=O)[O-])s1	none
Cn1c(CCC(=O)OCC(=O)NCc2ccc3c(c2)OCO3)nc(=O)c2ccccc21	none
NC(=O)C1=C[C@H](c2ccc(Br)cc2)C[C@H](OCc2ccc(CO)cc2)O1	Wee1 stabilizer 11 (no result: Mdm2 ligase inh) | Wee1 degr conf inactive
CC(=O)c1cccc(NC(=O)Cn2nc(-c3ccccc3Cl)ccc2=O)c1	Wee1 stabilizer 11
OC1(c2cccnc2)CCN(Cc2nnnn2C2CCCCC2)CC1	14-3-3 Bad PPI 83.7
CC(=O)Nc1ccc(C(O)(C(F)(F)F)C(F)(F)F)cc1	Wee1 stabilizer 12 | Wee1 degr conf inactive
COc1cc(OC)cc(C(=O)NC2CCSC2=O)c1 (stereo not given)	Wee1 stabilizer 12 | Wee1 degr conf inactive
CN1CCN(C(=O)c2cc3sc4ccccc4c3s2)CC1	Wee1 stabilizer 14 | Wee1 degr conf inactive
CCOC(=O)CC(NC(=O)Cn1nnc(-c2ccccc2C)n1)c1ccc(OC)cc1 (stereo not given)	Wee1 stabilizer 12 | Wee1 degr conf inactive
Cc1ccc2c(c1)C(c1ccncc1)=NNC(c1ccc(C(C)C)cc1)=N2	none
N#Cc1ccccc1NC(=O)COC(=O)COc1ccccc1[N+](=O)[O-]	none
O=C(Nc1nnc(-c2ccc(Cl)cc2)o1)Nc1ccccc1F	Wee1 stabilizer 13 (no result: Mdm2 ligase inh)
COc1ccc(NC(=O)c2cc(-c3ccco3)nc3ccccc23)cc1S(=O)(=O)N1CCOCC1	none
O=C(Nc1cccs1)Nc1ccc(F)cc1F	Wee1 stabilizer 9.0
Cc1ccc(C(=O)N2CCCC(C(=O)c3cc(F)ccc3F)C2)s1 (stereo not given)	none
Cc1occc1C(=O)N/N=C/C(Br)=C\c1ccccc1	Wee1 stabilizer 28 | Wee1 degr conf inactive
CCOc1ccc(-c2cc(C(=O)N3CCN(C)CC3)c3ccccc3n2)cc1	Wee1 stabilizer 17 | Wee1 degr conf inactive
CCOC(=O)N1CCN(C2CC(=O)N(c3ccc(Oc4ccccc4)cc3)C2=O)CC1 (stereo not given)	none
